Measured values: ChEMBL document CHEMBL5150073, “Photocaged DNA-Binding Photosensitizer Enables Photocontrol of Nuclear Entry for Dual-Targeted Photodynamic Therapy” (J Med Chem, 2022)
Active and inactive are the calls of the source. The rule behind the calls is not given here.

What was measured:
MCF7 [1] = experiment: Induction of ROS production in human MCF7 cells at 2 uM incubated for 1 hr in dark followed by irradiation with 480 nm 2.3 J/cm^2 light for 15 mins with 8 J/cm^2 UV irradiation for 5 mins by DCFH2-DA probe based analysis; format: functional, cell-based; details: time 80.0 min
Summary of the method: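 MCF7 cells incubated with compound (2 μM) 1 h in the dark, washed, loaded with 10 μM DCFH2DA for 30 min, washed. DCF green fluorescence imaged after 480 nm illumination (15 min, 2.3 J cm⁻²), then after added 365 nm UV (5 min, 8.0 J cm⁻²). Mean fluorescence intensity quantified.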

[2] = (§1) Stability of compound in human MCF7 cells assessed as esterase-mediated 3-bromo-2-(4-carbamimidoylphenyl)-1H-indole-6-carboxamidine release by measuring cyan fluorescence at 2 uM incubated for 1 hr followed by compound washout and further incubated for 1 hr on heated microscopic stage by DAPI filter based fluorescence analysis; format: ADME, cell-based; details: mcf7, 1 h
Summary of the method: (§2)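 Cells incubated with compound (2 μM) for 1 h, washed once with PBS, then kept a further 1 h in the dark on a heated microscope stage. Nuclear cyan fluorescence imaged with the DAPI filter set at 0 h and 2 h time points.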

[3] = as §1, with “A549” for “MCF7”; format: ADME, cell-based; details: a549, 1 h; summary of the method: as §2
Calf thymus DNA [4] = experiment: Binding affinity to calf thymus DNA assessed as fold change in fluorescence quenching of 3-bromo-2-(4-carbamimidoylphenyl)-1H-indole-6-carboxamidine; format: nucleic-acid assay; details: Bos taurus
MCF7 [5] = experiment: Photorelease activity in human MCF7 cells assessed as 3-bromo-2-(4-carbamimidoylphenyl)-1H-indole-6-carboxamidine release by measuring bright cyan fluorescence in nucleus at 3 uM incubated for 1 hr followed by illumination with 1.6 J/cm^2 for 10 mins by DAPI filter based analysis; format: ADME, cell-based; details: mcf7, 1.167 h, time 70 min
Summary of the method: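 MCF7 cells given compound (3 μM) for 1 h, washed once with PBS, imaged. DAPI filter set (ex 350–405, em 415–470 nm) used for Br-DAPI cyan signal; EGFP filter set (ex 450–495, em 500–550 nm) used for WinterGreen green signal. Cells imaged dark, then after 480 nm illumination (10 min, 1.6 J cm⁻²).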

[6] = Induction of ROS production in PBS at pH 7.4 at 1 uM irradiated with 480 nm 2.3 J/cm^2 light for 15 mins with 2-photon irradiation by DCFH2-DA probe based analysis; format: functional
[7] = Photorelease activity in PBS at pH 7.4 assessed as 3-bromo-2-(4-carbamimidoylphenyl)-1H-indole-6-carboxamidine release by measuring time at when peak observed at 50 uM in presence of CT-DNA illuminated with 3.1 J/cm^2 480 nm illumination for 20 mins by RP-HPLC analysis; format: functional
Summary of the method: (§3)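 Samples at 50 μM in PBS pH 7.4 were either kept 3 h at 37 °C in the dark or illuminated 20 min at 480 nm (450–495 nm filter, 3.1 J cm⁻²). Analysed by RP-HPLC on a C18 analytical column with absorbance at 345 nm; retention times recorded. n = 2 independent samples.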

[8] = Aqueous stability of the compound in PBS at pH 7.4 assessed as hydrolysis of carbamate to release 3-bromo-2-(4-carbamimidoylphenyl)-1H-indole-6-carboxamidine at 0.8 uM incubated for 3 hrs by fluorescence based analysis; format: physicochemical; details: buffer, pH 7.4, 3 h
MCF7 [9] = experiment: Photocytotoxicity against human MCF7 cells assessed as reduction in cell viability incubated for 1 hr under dark condition followed by washout and measured after 24 hrs by MTT assay; format: functional
Summary of the method: (§4)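 Cells (MCF7, A549, HeLa) incubated 1 h with compound (BB probes 0–32 μM, Br-DAPI 0–64 μM) and washed once. Light arms: 480 nm (15 min, 2.3 J cm⁻²) with or without UV (5 min, 8.0 J cm⁻²), or UV only; dark controls unilluminated. Cells kept overnight in growth medium, then MTT read 24 h post-treatment. CC50 taken relative to untreated cells. n = 3.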

[10] = Photorelease ability in PBS at pH 7.4 assessed as 3-bromo-2-(4-carbamimidoylphenyl)-1H-indole-6-carboxamidine release by measuring change in emission spectra at 1 uM incubated in presence of CT-DNA and irradiated with 3.1 J/cm^2 mercury lamp light for 20 mins; format: functional
[11] = as §1, with “HeLa” for “MCF7”; format: ADME, cell-based; summary of the method: as §2
[12] = Photorelease activity in PBS at pH 7.4 assessed as wintergreen release at 50 uM in presence of CT-DNA illuminated with 3.1 J/cm^2 480 nm illumination for 20 mins by RP-HPLC analysis; format: functional; summary of the method: as §3
MCF7 [13] = experiment: Photocytotoxicity against human MCF7 cells assessed as reduction in cell viability incubated for 1 hr followed by washout and irradiation with 480 nm 2.3 J/cm^2 light for 15 mins with 8 J/cm^2 UV irradiation for 5 mins and measured after 24 hrs by MTT assay; format: functional; details: MCF7, light or radiation study; summary of the method: as §4
MCF7 [14] = experiment: Photocytotoxicity against human MCF7 cells assessed as reduction in cell viability incubated for 1 hr followed by washout and irradiation with 480 nm 2.3 J/cm^2 light for 15 mins and measured after 24 hrs by MTT assay; format: functional; details: MCF7, light or radiation study; summary of the method: as §4
[15] = Photorelease activity in PBS at pH 7.4 assessed as 3-bromo-2-(4-carbamimidoylphenyl)-1H-indole-6-carboxamidine release by measuring increase in fluorescence intensity at 50 uM in presence of CT-DNA incubated for 3 hrs under dark condition by RP-HPLC analysis; format: functional; summary of the method: as §3
Calf thymus DNA [16] = experiment: Binding affinity to calf thymus DNA assessed as dissociation constant by fluorescence based analysis; format: nucleic-acid assay, Bos taurus
Summary of the method: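 Fluorescence titration: compound at 20 μM in PBS pH 7.4, calf thymus DNA added in 10 μM steps until emission plateaued (~60 μM). Excitation 345 nm, emission 350–650 nm. KD obtained by fitting a one-site total saturation binding model (nonspecific binding proportional to ligand). Triplicate independent samples.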

MCF7 [17] = experiment: Photocytotoxicity against human MCF7 cells assessed as reduction in cell viability incubated for 1 hr followed by washout and irradiation with 8 J/cm^2 UV irradiation for 5 mins and measured after 24 hrs by MTT assay
[18] = Drug uptake in human MCF7 cells cultured as […] spheroids assessed as increase in green fluorescence in nuclear background at 10 uM incubated overnight under dark condition by DAPI filter based fluorescence analysis; format: ADME, cell-based; details: mcf7, 10 µM
MCF7 [19] = experiment: Photocytotoxicity against human MCF7 cells assessed as reduction in cell viability incubated for 1 hr followed by washout and irradiation with 8 J/cm^2 UV irradiation for 5 mins and measured after 24 hrs by MTT assay; format: functional; details: MCF7, light or radiation study; summary of the method: as §4
[20] = Drug localization in nucleus of human MCF7 cells assessed as increase in cyan fluorescence at 3 uM incubated for 1 hr by DAPI filter based analysis; format: ADME, subcellular; details: mcf7, 1 h
MCF7 [21] = experiment: Induction of DNA damage in human MCF7 cells assessed as double strand breaks by measuring pink foci formation in nucleus at 3 uM incubated for 2 hrs followed by irradiation with 8 J/cm^2 UV irradiation for 5 mins by gammaH2A.X antibody/Alexa 488/DAPI staining based fluorescence analysis; format: functional, cell-based
Summary of the method: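 MCF7 cells treated with compound at 3 μM, then illuminated with 480 nm (15 min, 2.3 J cm⁻²) plus UV (5 min, 8.0 J cm⁻²), or with UV alone. Left 2 h, fixed, stained with Alexa 488-tagged γH2AX antibody and DAPI counterstain. Nuclear foci imaged.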

[22] = Drug localization in nucleus of human MCF7 cells assessed as increase in cyan fluorescence of 3-bromo-2-(4-carbamimidoylphenyl)-1H-indole-6-carboxamidine excitation at 3 uM incubated for 1 hr in dark by DAPI filter based analysis; format: ADME, subcellular; details: mcf7, 1 h

Q: Which results are given for `CC1=CC(C)=[N+]2C1=C(COC(=O)/N=C(\N)c1ccc(-c3[nH]c4cc(C(=N)N)ccc4c3Br)cc1)c1c(C)cc(C)n1[B-]2(C)C`?
A: Activity (MCF7 [1]): Active; Stability [2]: Stable; Stability [3]: Stable; fold change (FC) (Calf thymus DNA [4]): 4; Drug metabolism (MCF7 [5]): Metabolite_Detected; Activity [6]: Active; TIME [7]: 0.533 h; Stability [8]: Stable; CC50 (MCF7 [9]): > 16 µM; Drug metabolism [10]: Metabolite detected; Stability [11]: Stable; Drug metabolism [12]: Metabolite not detected; CC50 (MCF7 [13]): 0.6 µM; CC50 (MCF7 [14]): 5.8 µM; Drug metabolism [15]: Metabolite not detected; Kd (Calf thymus DNA [16]): 10 µM

Q: Which Activity (MCF7 [17]) does the source give for `N=C(N)c1ccc(-c2[nH]c3cc(C(=N)N)ccc3c2Br)cc1` here?
A: Active

Q: What about the Drug uptake [18] of the same compound?
A: Active

Q: What about the CC50 (MCF7 [19]) of the same compound?
A: 7.6 µM

Q: What about the Drug uptake [20] of the same compound?
A: Active

Q: And the CC50 (MCF7 [9])?
A: > 64 µM

Q: What about the Activity (MCF7 [21]) of the same compound?
A: Active

Q: And the Kd (Calf thymus DNA [16])?
A: 19 µM

Q: Which results are given for `COC(=O)/N=C(/N)c1ccc2c(Br)c(-c3ccc(C(=N)N)cc3)[nH]c2c1`?
A: Drug uptake [22]: Active; fold change (FC) (Calf thymus DNA [4]): 4
